Only some compounds are listed: those with a hit (about 2.9% of all), similar ones and a draw of the others.
ADAM10 inh: ADAM10 inhibition, QFRET primary screen. O14672. recombinant ADAM10, EDANS/DABCYL FRET peptide cleavage, 3 h. inhibition, % at 7 µM. actives 0.62% (n = 370,000);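 active = inhibition above a per-campaign cutoff equal to the mean of compounds falling between control-based bounds plus 3 SD, cut at about 20% in these data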;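 also: 0% = DMSO wells while the 100% control is not disclosed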
Target sequence (O14672 214-748 limits assumed): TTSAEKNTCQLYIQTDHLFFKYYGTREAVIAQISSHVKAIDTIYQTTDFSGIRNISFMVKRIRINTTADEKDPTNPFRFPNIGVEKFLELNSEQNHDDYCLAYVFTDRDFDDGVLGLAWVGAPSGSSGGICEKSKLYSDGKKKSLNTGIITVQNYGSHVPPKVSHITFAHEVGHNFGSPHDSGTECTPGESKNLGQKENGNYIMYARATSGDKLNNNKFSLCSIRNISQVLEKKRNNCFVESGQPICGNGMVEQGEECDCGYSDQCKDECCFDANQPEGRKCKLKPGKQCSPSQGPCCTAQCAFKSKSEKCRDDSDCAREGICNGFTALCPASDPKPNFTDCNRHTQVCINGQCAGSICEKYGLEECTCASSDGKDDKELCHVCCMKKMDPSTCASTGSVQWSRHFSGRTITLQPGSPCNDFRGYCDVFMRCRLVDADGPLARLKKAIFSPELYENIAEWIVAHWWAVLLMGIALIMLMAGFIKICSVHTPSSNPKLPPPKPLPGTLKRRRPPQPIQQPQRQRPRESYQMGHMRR
NRP1-CendR mod: modulators of CendR peptide binding to human neuropilin-1; AID 602438; actives 0.85% (n = 360,000); inhibition, % at 25 µM; FAM-RPARPAR peptide binding to NRP-1, fluorescence polarization;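 active = inhibition or corrected inhibition above about 18%, plus a signal ratio from 0.5 to 1.5, limit read from the data, passing the limit was not always enough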
CaV13 FRET inh: Disruptors of the CACNA1D IQ motif to Ca2+-dependent inactivation inhibitor domain association, primary screening, Förster resonance energy transfer in intact living …; HEK cells, CFP/YFP FRET ICDI-IQ, plate reader, 10 min; percent FRET-ratio fall versus neutral wells; inhibition, % at 12.3 µM; AID 743397; actives 0.098% (n = 340,000);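 active = mean replicate inhibition of at least 30% and at least 1% of replicates passing that level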;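 also: 0% = median of the neutral control wells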
ADAM17 inh: inhibitors of human ADAM17. inhibition, % at 6.95 µM. actives 0.83% (n = 370,000). P78536. AID 720648. recombinant ADAM17, EDANS/DABCYL FRET peptide cleavage;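 active = inhibition above the mean of compounds lying between control limits plus 3 SD, set per campaign, cut at about 8.5% in these data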;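 also: 0% = DMSO-only wells as the low control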
Arr AP2 block: human beta-arrestin and AP2 interaction inhibition; FITC-arrestin peptide / GST-AP2 beads, flow cytometry; AP2 beta2 appendage carries R879A mutation; inhibition, % at 10 µM; actives 0.31% (n = 340,000); AID 504490;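 active = inhibition above a set limit, near 3 SD of compounds lacking own fluorescence, cut at about 54% in these data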;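 also: plate controls were DMSO wells for no effect and 5 µM unlabelled arrestin peptide for full effect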
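System: GST-tagged AP2 beta2-adaptin appendage (R879A) on 4 µm glutathione beads / Reagent: FITC-arrestin peptide, 50 nM / Detection: HyperCyt-sampled flow cytometry, FL1 channel, ex 488/em 535 nm / Timing: 12 min plus 1 h, RT / Buffer or medium: PBS plus Tween 20 (0.05%) and BSA (0.1%)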
FAS-TE inh: blocks the thioesterase domain of human fatty acid synthase; inhibition, % at 15 µM; AID 602261; actives 0.67% (n = 360,000); recombinant FAS-TE, OMFH fluorogenic substrate, fluorescence endpoint;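 active = compounds whose normalised, plate-corrected inhibition of enzyme fluorescence in the single-dose primary screen is 50% or more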;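 also: 0% = DMSO with enzyme and 100% = substrate without enzyme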
ADAM10 ctr: inhibits human ADAM10 in ADAM17 exosite counter-screen; shares compounds with ADAM17 inh; recombinant ADAM10, EDANS/DABCYL FRET peptide cleavage, 3 h; inhibition, % at 6.95 µM; actives 47% (n = 2,900); AID 743256;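 active = mean inhibition over the triplicate runs exceeds the activity threshold set in the earlier primary screen, cut at about 20% in these data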;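 also: 0% = DMSO wells and 100% = marimastat wells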
ADAM17 confirm: confirmation of inhibitors of human ADAM17 | shares compounds with ADAM17 inh | recombinant ADAM17, EDANS/DABCYL QFRET peptide cleavage | inhibition, % at 6.95 µM | actives 65% (n = 2,900) | AID 743257;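 active = mean inhibition across replicates above the hit cutoff set in the primary screen, cut at about 8.5% in these data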;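 also: 0% = DMSO wells and 100% = marimastat wells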
Active calls of the source: *; i = inactive; x = no result given.

SMILES	ADAM10 inh	NRP1-CendR mod	CaV13 FRET inh	ADAM17 inh	Arr AP2 block	FAS-TE inh	ADAM10 ctr	ADAM17 confirm
COc1ccc(C2CC(=O)C(c3cc(OC)c(OC)c(OC)c3)=CN2Cc2ccccc2)cc1 (centres undefined)	-2.3	x	-3.8	-1.8	x	x	x	x
COc1cccc(-c2cccc(-c3nc(C(=O)NCc4ccc5c(c4)OCO5)cc4c3[C@H](CCO)N(S(=O)C(C)(C)C)C4)c2)c1 (some centres undefined)	16.3	-8.0	-7.2	19.0*	x	-7.0	12.7	10.3*
COCCN1C(=O)C(C(=O)OC)CC2=C1CC(C)(C)CC2=O (centres undefined)	-6.7	10.3	-6.3	-0.8	10.3	-4.8	x	x
Clc1ccc(C2[C@H]3CN(Cc4ccc(-c5ccccc5)cc4)[C@H](c4ccccc4)C34CC2(c2ccccc2)C4)cn1 (some centres undefined)	3.0	x	-5.4	0.9	x	x	x	x
O=C(Nc1ccccc1)Nc1cccc(Cl)c1Cl	14.8	4.8	-5.4	11.8*	24.4	16.6	12.8	8.2
O=C(Nc1cccc(Cl)c1)NN(c1ccccc1)C1CCS(=O)(=O)C1 (centres undefined)	-6.6	x	-11.6	-1.7	x	x	x	x
CCOC(=O)N1CCN(C(=O)C[C@@H]2C(=O)N(Cc3ccc(OC)cc3)C3=CCN(C(=O)OC(C)(C)C)C[C@]32C(=O)OCC)CC1	-9.4	x	x	-4.4	x	x	x	x
CC[C@@H]1C=C(C(=O)O)[C@H](c2ccc(Cl)cc2)N1S(=O)(=O)c1ccc(C)cc1	1.3	1.6	-5.2	8.6*	-3.0	-11.2	9.7	5.3
O=C1Nc2ccccc2-n2nnnc2C1N1CCN(c2ccc(C(F)(F)F)cc2[N+](=O)[O-])CC1 (centres undefined)	19.1	19.4	-14.4	8.6*	x	x	31.8*	17.9*
CC1(O)N(Cc2ccccc2)C(=O)OC12CCCCC2 (centres undefined)	7.3	2.0	-7.0	9.1*	-1.0	-0.8	11.9	13.9*
CC(C)COc1cccc(C(=O)Nc2ccc(S(=O)(=O)N3CCOCC3)cc2)c1	14.0	4.1	-9.1	9.1*	7.1	26.4	26.8*	17.2*
COc1ccc(N=Cc2c(C)[nH][nH]c2=O)cc1	7.2	2.8	0.4	8.8*	0.7	-3.6	12.5	6.9
CCOC(=O)N1CCN(C(=O)C[C@H]2C[C@@]3(C(=O)OC)C(=C[C@H](COCc4ccccc4)O[C@@H]3C)N(Cc3ccc(Cl)cc3Cl)C2=O)CC1	7.3	x	x	2.4	x	x	x	x
CCc1ccc(/C=N/NC(=O)c2cc(-c3ccccc3OC)nc3ccccc23)s1	8.0	-0.8	-4.1	9.2*	1.9	25.3	-29.9	5.4
CC(C)NC(=O)C1(C)CSCC(=O)N1C1CCN(Cc2ccccc2)CC1 (centres undefined)	-6.4	13.0	-6.0	-3.9	x	x	x	x
Cc1ccc(CN(C)C(=O)CN2C(=O)NC(c3ccccc3)(c3ccccc3)C2=O)c(C)c1	8.4	9.9	-3.5	9.1*	0.6	30.3	30.8*	13.4*
Cc1ccc(CC2(c3ccccc3)NC(=O)NC2=O)cc1 (centres undefined)	-8.6	-8.1	-7.3	18.1*	19.6	-2.7	-6.3	17.9*
COC(=O)[C@]12C[C@H](CC(=O)N3CCN(C(=O)c4ccco4)CC3)C(=O)N(Cc3ccc4c(c3)OCO4)C1=C[C@H](C(C)(C)C)O[C@@H]2C	-4.8	x	-8.4	-4.2	x	x	x	x
Cc1cc(C(=O)CCC(=O)N(C)CC(=O)Nc2ccccc2Br)c(C)s1	5.8	3.6	-3.5	11.1*	26.4	-0.6	-9.8	-1.5
Cc1c(NC(=O)c2cccs2)cccc1NC(=O)c1cccs1	-6.3	16.3	-5.5	-5.4	45.0	-5.5	x	x
O=C(CCn1nc(-c2ccccc2)c2ccccc2c1=O)N1CCN(c2ccccc2)CC1	12.5	9.9	-3.4	10.0*	2.3	11.1	5.9	8.2
O=C(N[C@H]1C/C=C\C[C@@H](CC(=O)N(CCO)Cc2ccccc2)C(=O)NC[C@H](c2ccccc2)OC1=O)OCC1c2ccccc2-c2ccccc21	19.8	-9.1	-3.7	17.2*	35.9	-0.9	8.6	6.5
S=C(NCc1ccco1)Nc1ccc(Cl)c(Cl)c1	11.1	-7.2	-8.4	10.0*	14.1	37.9	5.1	7.0
CCCn1nc2cc(C(=O)NCCCCc3ccccc3)ccc2c1OCC	i	0.4	-9.6	-195.7	3.3	-0.4	x	x
O=C(Oc1cccc(NC(=O)c2cccs2)c1)c1cccc(S(=O)(=O)N2CCCC2)c1	17.8	-7.4	-3.9	11.2*	1.0	36.4	26.5*	16.5*
SMILES	ADAM10 inh	NRP1-CendR mod	CaV13 FRET inh	ADAM17 inh	Arr AP2 block	FAS-TE inh	ADAM10 ctr	ADAM17 confirm
O=C(CC(c1ccccc1)c1ccccc1)Nc1ccc2c(c1)OCCO2	16.4	-11.1	-1.5	12.5*	0.4	14.0	15.7	14.1*
C[C@@H]1CCCN1c1ccc2c(c1)OCCCN(C1CC1)S2(=O)=O	0.7	x	x	-3.4	x	x	x	x
NC(=O)CSc1nnc(-c2ccco2)n1-c1ccccc1	8.3	4.8	-3.7	0.2	-9.7	-2.7	x	x
O=C(/C=C/c1ccccc1)Nc1cccc(C(=O)NC2CC2)c1	1.9	-0.4	-9.6	1.3	1.2	-8.5	x	x
COc1ccc(-c2csc(C(O)(c3ccccc3)C(F)(F)F)n2)cn1 (centres undefined)	4.7	-8.3	-5.5	3.2	x	18.1	x	x
CCCCc1ccc(CC(=O)O)cc1	10.2	-2.9	-4.7	-2.5	12.1	-6.6	x	x
CCOc1cc(/C=N/NC(=O)c2ccc3c(c2)OCCO3)cc(Br)c1O	-5.7	5.8	-8.0	23.3*	-4.0	1.6	-18.7	1.3
CCN(CC(=O)Nc1c(F)cccc1F)C(=O)c1ccc(S(=O)(=O)N2CCC(C)CC2)cc1	11.8	-19.6	-2.9	10.5*	-5.8	-4.2	10.5	7.3
O=S(Cc1ccc(Br)cc1)Cc1nnc(SCc2ccc(Cl)cc2)n1-c1ccccc1 (centres undefined)	18.3	-7.2	-4.0	8.6*	7.8	38.9	27.2*	14.8*
O=C(/C=C(/c1ccc(Cl)cc1)n1cncn1)c1ccccc1	8.8	-4.4	-4.5	9.7*	8.0	-4.1	3.1	4.4
Cn1c(=O)c2[nH]c(SCC(=O)NCCc3ccc(F)cc3)nc2n(C)c1=O	-5.3	x	x	-0.3	x	x	x	x
COC(=O)c1cc2c(c3c4ccccc4n(S(=O)(=O)c4ccc(OC)cc4)c13)C(=O)N(Cc1ccc(C(F)(F)F)cc1)C2	-1.3	x	-4.8	1.9	x	x	x	x
